bCat KO growth: beta-catenin-lacking colon tumor cell growth suppression | actives 1.5% (n = 140,000) | AID 818 | HCT116 beta-catenin knockout viability, CellTiter-Glo, 60 h; active compounds read low | viability, % at 10 µM;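 active = viability at or under a set limit, the compound median less 4 SD, cut at about 6% in these data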;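 note: 0% = Hyamine 1622 control at 20 µM and 100% = untreated cell control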
HCT116 PTEN-null: growth suppressors of cells with PTEN tumor suppressor deletion; viability, % at 10 µM; actives 1.2% (n = 140,000); HCT116 PTEN-null viability, CellTiter-Glo, 60 h; active compounds read low;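 active = viability at or below a set limit, 4 SD under the median of all tested compounds, cut at about 3.7% in these data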;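 note: PTEN knockout HCT116 line with beta catenin targeted HCT116 as companion control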
Dynein transport: dynein cargo transport inhibition | z-score, hits read low | actives 0.47% (n = 220,000) | 3617.4 mouse cells, GR-EGFP nuclear translocation imaging; test concentration mostly 20 µM; stimulated with dexamethasone, 1 µM; active compounds read low;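 active = plate z-score of nuclear minus cytoplasmic receptor signal below a set negative limit, without overly bright fluorescence or cell loss, cut at about -3.5 in these data, passing the limit was not always enough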;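 note: z-score of nuclear minus cytoplasmic ring GR-EGFP intensity difference per well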
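Schedule: 48 h induction, then 1 h compound, then 30 min agonist, 37 °C. Buffer or medium: tetracycline-free induction medium containing charcoal-stripped FBS. Reagent: 1.0 µM final dexamethasone stimulus. Evaluation: nuclear versus cytoplasmic GR-EGFP signal, averaged per well. Signal: high-content fluorescence imaging after fixation.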
Autophagy mod: modulators of autophagy; actives 0.98% (n = 190,000); AID 463193; MEF GFP-LC3 puncta imaging; test concentration mostly 10 µM; calls only at 10 µM (by protocol);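 active = percentage of spot-positive cells more than 3 SD above its plate mean, without a fluorescence outlier flag or 80% toxicity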;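 note: spot-positive cell cutoff set from DMSO-treated cells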
sdo1 growth: sdo1-depleted yeast growth rescue. S. cerevisiae sdo1-depleted JHY4D growth rescue, OD600 30 h; active compounds read high; pdr5 snq2 efflux-pump mutant strain. z-score at 10 µM. actives 0.21% (n = 140,000);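 active = z-score above 3 at both the 24 hr and the 30 hr optical density reads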;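 note: z-score against mean and SD of all compound wells on the same plate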
* hit, by the source's call; i = inactive; · = not tested or not shown; + = active, no number. Compounds with a hit are over-represented: about 2.2% of the library has one in this group of screens.

SMILES	bCat KO growth	HCT116 PTEN-null	Dynein transport	Autophagy mod	sdo1 growth
Cc1nc2cc(NC(=O)NCCC3=CCCCC3)ccc2o1	96	99	-0.059	i	-0.52
CN1CCc2c(sc3c2C(=O)NC(c2cn(Cc4ccccc4)c4ccccc24)N3)C1 (centres undefined)	76	70	9.2	+	-1.4
COCCCNCCCCOc1ccc(OCc2ccccc2)cc1	·	·	1.7	i	·
Cc1cc(N2CCOCC2)nc(NCc2ccccc2)n1	93	75	-0.69	i	-0.07
COc1ccc(C(=O)c2sc3nc(-c4ccc(OC)cc4)ccc3c2N)cc1	90	99	-2.7	+	0.08
COC(=O)Cn1c2ccc(Cl)cc2c2nc(C)sc21	·	·	0.047	·	·
COc1cc2c(cc1OC)CN(C(=S)Nc1c(C)cccc1C)CC2	100	99	-0.57	i	0.13
N=c1c2c(ncn1CCN1CCOCC1)Oc1ccc3ccccc3c1C2c1ccccc1 (centres undefined)	1.4*	1.3*	-0.91	i	-0.93
CCC(Sc1nc2cc3c(cc2c(=O)n1Cc1ccco1)OCO3)C(=O)Nc1ccccc1OC (centres undefined)	6	20	-0.62	+	0.47
CC(C)c1ccccc1OCCCCCNCCO	78	72	-0.38	i	-0.43
Cc1cccc(Nc2nc(NCc3ccco3)c3ccccc3n2)c1	1.8*	1.8*	2	i	-0.39
CCCOCc1ccc(O)c2ncccc12	·	·	-0.057	·	·
CC1CC1c1ccc(/C=C(\C#N)C(=O)Nc2cccc(Cl)c2Cl)o1 (centres undefined)	98	107	0.2	i	-0.11
CCCNC(=S)N1CC2(C)CN(C(=O)C(=O)OCC)CC(C)(C1)C2=O	·	·	0.25	i	·
Clc1cccc(Cl)c1-c1noc(CN2CCOCC2)n1	·	·	-1.3	·	·
CCN1C(=O)/C(=C/C=C2/Sc3ccccc3N2CCO)SC1=S	·	·	-0.81	i	·
Cc1c(Nc2cc(N3CCOCC3)c3nonc3c2[N+](=O)[O-])c(=O)n(-c2ccccc2)n1C	·	·	0.85	i	·
CC(=O)c1sc(NC(=O)COc2ccc([N+](=O)[O-])cc2)nc1C	·	·	-0.66	i	·
CCOC(=O)c1cc(-c2ccc(F)cc2)n(CC(=O)NC(C)CC)c1C (centres undefined)	·	·	0.54	i	·
CC(C)[C@H](NC(=O)c1ccccc1Cl)C(=O)NC1CCCCCC1	·	·	0.56	i	·
CCOC(=O)c1sc2cc([N+](=O)[O-])cc(SCC(C)C)c2c1N	90	101	-0.82	+	0.56
C=CCC(c1ccccc1)N(C(C)=O)c1ccco1 (centres undefined)	·	·	0.26	i	·
Cc1noc(C)c1C(=O)NC(C)c1ccc(Cl)cc1Cl (centres undefined)	·	·	-0.37	i	·
CCOc1ccc(CN2CCN(CC(O)Cn3c4ccccc4c4ccccc43)CC2)cc1 (centres undefined)	1.5*	1.6*	-0.21	+	-2.1
O=[N+]([O-])c1ccc2nc(/C=C/c3ccc(Cl)cc3)[nH]c2c1	2.1*	2.8*	-0.051	i	-2.7
SMILES	bCat KO growth	HCT116 PTEN-null	Dynein transport	Autophagy mod	sdo1 growth
CCc1ccc2[nH]c(=O)c(CN(Cc3nnnn3C3CCCC3)C3CCCCC3)cc2c1	1.8*	1.6*	-0.78	i	-1.3
COc1cc2nc(SCc3c(C)noc3C)n(CCC3=CCCCC3)c(=O)c2cc1OC	50	48	-0.72	+	0.04
COc1cc(C(=O)Oc2ccccc2/C=N/NC(=O)c2ccc(Cl)cc2Cl)cc(OC)c1OC	2.7*	2.4*	0.29	i	-0.7
Nc1nnc(SCC(=O)N2CCN(c3cccc(Cl)c3)CC2)n1-c1ccccc1	92	97	-0.66	i	0.55
CN(CCNC(=O)c1cc2c(=O)n(C)c3ccccc3c2n1C)Cc1ccccc1	2.4*	3.3*	-0.11	i	-0.06
COCCNC(=O)CN(C(=O)c1ccc(N2CCCC2)nc1)c1ccccc1	·	·	1.1	+	·
O=C1N/C(=C/c2ccc(N3CCOCC3)o2)C(=O)N1c1ccccc1	70	60	-6.2*	i	-0.25
CN1CCN(c2ccccc2NC(=O)c2ccc([N+](=O)[O-])cc2Cl)CC1	·	·	-0.3	i	·
Cc1ccc(C2C(C#N)=C(N)OC3=C2C(=O)CCC3)s1 (centres undefined)	·	·	0.11	i	·
CCOC(=O)c1c(NC(=O)CSc2nc(C)cc(C)c2C#N)sc(C(C)=O)c1C	104	108	-0.033	+	-0.87
Cc1ccccc1CSc1nnc2ccc(-c3ccncc3)nn12	·	·	2	i	·
CCOCCCNC(=O)c1cc2sc(Cl)cc2n1CC	59	65	0.33	+	0.33
CC1CCN(c2c(NCc3ccc(C(=O)N4CCc5ccccc54)cc3)c(=O)c2=O)CC1	19	21	-1.1	+	0.64
OC(CNc1ccccc1)Cn1ccc2ccccc21 (centres undefined)	·	·	0.95	i	·
Cc1ccc(NC(=O)c2nc[nH]c2C(=O)N2CCN(c3ccccc3)CC2)cc1	·	·	-0.57	·	·
CCN(CC)S(=O)(=O)c1cc(Br)c(C)cc1OC	91	100	-0.12	i	-0.05
COc1cc(/C=C(/C#N)c2nc3ccccc3[nH]2)ccc1OCC(=O)Nc1ccccc1C	26	19	3	i	0.78
Cc1cc(C(=O)N/N=C/c2cc([N+](=O)[O-])ccc2O)c2ccccc2n1	9	3.0*	-0.3	i	0.31
CCOC(=O)C1(Cc2ccccc2)CCN(Cc2cccc3c2OCO3)CC1	·	·	0.12	+	·
O=C(COC(=O)C1CC(=O)N(Cc2ccccc2)C1)c1ccc(F)cc1 (centres undefined)	·	·	-1.6	i	·
Cc1cc(C)c(C(=O)CN2C(=O)NC3(CCCCCC3)C2=O)cc1C	·	·	-1.1	+	·
N=c1c2c(ncn1Cc1ccco1)Oc1c(ccc3ccccc13)C2c1ccccc1 (centres undefined)	1.3*	1.6*	-0.51	i	-1.6
COCCCNC(=O)c1cccn2c(=O)c3cc4ccccc4cc3nc12	4.3*	4	-1.3	i	-0.88
CC(C)NC(=O)c1sc2nc(-c3cccs3)cc(-c3cccs3)c2c1N	95	101	0.22	+	-0.93
O=C(O)c1ccc(-n2c(O)c(C=C3N=c4ccccc4=N3)sc2=S)cc1	·	·	-1	·	·
Cc1ccc(Cl)cc1NC(=S)NCc1cccn1C	88	90	1.1	i	-0.31
CCCN(CCC)CCNC(=O)C1CCN(Cc2nc(-c3ccc(Cl)cc3)oc2C)CC1	2.2*	2.2*	-0.55	i	0.32
O=Nc1c(O)[nH]c2ccc(F)cc12	·	·	-3.4	i	·

Screens: PubChem BioAssay, several laboratories
